Most compounds without a hit are left out; they make up all but 8.9% or so of the library.
b-catenin transl – modulators of beta-catenin nuclear translocation, primary screen, imaging, HeLa cells, immunofluorescence, high-content; nuclear translocation activity, % at 5 µM; 190,000 compounds, 0.3% hits;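 active = nuclear translocation activity above 50% at 5 µM, with a well cell count of 50 or more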;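 also: per-cell ratio of nuclear to cytoplasmic median beta-catenin stain intensity; plate controls were DMSO negative control for no effect and GSK-3 inhibitor IX positive control for full effect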
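Read-out: Nuclear/cytoplasmic beta-catenin signal ratio, % activation | Assay system: Human HeLa cell line | Times: 24 h compound exposure at 37°C, 5% CO2 | Signal: Fluorescence imaging of beta-catenin antibody stain plus DAPI | Dosing: 5 µM primary, 0.02–20 µM confirmation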
HSV augment – enhancers of HSV replication in host cells, fold increase, host cell viability | HSV replication augmentation in cells | maximum fold increase | 220,000 compounds, 0.005% hits; in the data active = maximum fold increase above about 1.5; tested in PC3 cells
Lmaj promast – Leishmania major promastigote growth inhibition, primary screen; Leishmania major promastigotes, resazurin fluorescence viability; inhibition, % at 10 µM; 200,000 compounds, 9% hits; AID 1063, 2008; in the data active = inhibition above about 50%;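 also: promastigotes grown with compound for 44 hours at 28 °C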
Dynein cargo inh – inhibitors of GR-EGFP nuclear translocation, primary screen, dynein cargo transport inhibitor project, imaging, high-content, 3617.4 mouse cells. z-score, hits read low. 220,000 compounds, 0.47% hits. test concentration mostly 20 µM; stimulated with dexamethasone, 1 µM; hits give low values. AID 1381, 2008;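 active = plate z-score of nuclear minus cytoplasmic receptor signal below a set negative limit, without overly bright fluorescence or cell loss, cut at about -3.5 in these data, passing the limit was not always enough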;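 also: z-score of nuclear minus cytoplasmic ring GR-EGFP intensity difference per well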
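Also added – dexamethasone, 1.0 µM final · Buffer or medium – tet-free, stripped-serum medium · Schedule – induction 48 h, compound 1 h, agonist 30 min · Detection – formaldehyde fixation, Hoechst nuclear stain, 10x automated fluorescence imaging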
MT stabilize HCS – microtubule stabilizers in HeLa cells, primary screen, imaging, high-content imaging | HeLa tubulin immunostaining HCS, 24 h; share of cells brighter than vehicle mean+2SD | % tubulin-high responders, % at 10 µM | 200,000 compounds, 0.83% hits | AID 2205, 2009;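 active = plate Z-score above 3 for both tubulin-high and condensed-nucleus cell shares, with cell loss under 80%, at 10 µM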;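 also: anti alpha tubulin signal scored within the nucleus-defined area of each cell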
* marks the source's active call; other numbers are inactive results; i = inactive; . = not tested or not shown.

SMILES	b-catenin transl	HSV augment	Lmaj promast	Dynein cargo inh	MT stabilize HCS
CCc1ccc(CCC(=O)Nc2ccc(OC)cc2)o1	-2	i	-1	-0.04	4
COCCCNC(=O)Cn1nnc(-c2ccc(NC(=O)c3ccc(F)cc3)cc2)n1	-1	i	-6	-0.9	7
N=c1n(CCN2CCCCC2)c2ccccc2n1CC(O)COc1ccccc1 (stereo not given)	-1	i	101*	1.8	3
COc1ccc(C)cc1S(=O)(=O)N(CC(=O)Nc1cc([N+](=O)[O-])ccc1C)c1ccc(C)c(C)c1	1	i	99*	2.3	2
COc1ccc(-c2cc3ccccc3[nH]2)cc1	-2	i	.	-0.012	.
COc1cc(OC)c(NC(=O)C(=O)CC(=O)c2ccc(C)cc2C)cc1Cl	-1	i	100*	2.8	4
Oc1[nH]c(N=C2N=c3ccccc3=N2)c2ccccc12	-4	i	.	1.2	.
CC(C)CNC(=O)c1cccc(NC(=O)c2ccco2)c1	-4	i	79*	-0.46	2
CCc1ccccc1Nc1nc(N)nc(CSCC(=O)Nc2ccc(C)c(C)c2)n1	.	i	85*	-0.36	3
Cc1cc(S(=O)(=O)N2CCN(c3c(C)cccc3C)CC2)ccc1F	.	i	4	0.17	1
CCOC(=O)c1c(CN(CC)CC)n(C)c2cc(Br)c(O)cc12	-1	i	.	0.065	.
O=C1CCCC2=C1C(c1ccc(Cl)cc1)C1C(=O)c3ccccc3C1=N2 (stereo not given)	.	i	57*	0.18	2
CCOc1ccc(OCC)c(NC(=O)CN2CCN(c3cccc(C)c3)CC2)c1	0	.	-3	2.7	4
O=C(Nc1ccccc1)Nc1ccc(Cl)c([N+](=O)[O-])c1	0	i	53*	-0.48	4
Cc1ccc(C(=O)OC(C(=O)Nc2ccc(Cl)cc2C(F)(F)F)c2ccccc2)cc1 (stereo not given)	-3	i	69*	-0.51	3
c1ccc(CCNc2ncnc3nc[nH]c23)cc1	0	i	1	0.91	3
C=CC[C@@H]1C=C[C@H](O/N=C/[C@@H](NS(=O)(=O)c2ccc(C)cc2)[C@H](C)/C=C/CC(=O)OC)[C@@H](CO)O1	-1	.	-3	-0.7	3
CCNC(=S)N1CCc2cc(OC)c(OC)cc2C1COc1ccc(OC)cc1 (stereo not given)	-1	i	68*	-0.86	6
COc1ccc2c(C)nc(Nc3nc(C)cc(C)n3)nc2c1	2	i	22	1.6	4
Cc1nc(NC(=O)c2ccccc2)sc1-c1csc(Nc2cccc(Cl)c2)n1	.	i	5	0.46	26
COc1cc(/C=N/NC(=O)COc2ccc(Cl)cc2)ccc1OS(=O)(=O)c1ccc(C)cc1	2	i	99*	1.9	2
CCO[C@@H]1OC(C(=O)N2CCN(Cc3ccc4c(c3)OCO4)CC2)=C[C@H](c2ccc3c(c2)OCO3)[C@H]1CCCO	-3	i	-1	0.14	5
C=CCOC(=O)C1=C(C)N=C2SCCC(=O)N2C1/C=C/c1ccccc1 (stereo not given)	-1	i	7	0.23	14
COc1ccc(C(=O)N/C(=C\c2cccs2)c2nc3ccccc3[nH]2)cc1OC	.	i	1	0.63	2
CC(=O)Nc1cccc(C(=O)N2CCN(Cc3ccccc3)CC2)c1	-4	i	5	1.1	6
SMILES	b-catenin transl	HSV augment	Lmaj promast	Dynein cargo inh	MT stabilize HCS
C=CCNC(=O)/C(C#N)=C/c1ccc(OS(=O)(=O)c2ccc(C)cc2)c(OC)c1	.	i	92*	0.55	5
O=C(CN(c1ccc2c(c1)OCCO2)S(=O)(=O)c1ccccc1)NCc1ccco1	.	i	92*	-0.29	3
COc1cccc2sc(NC(=O)c3ccc(S(=O)(=O)N4CCOCC4)cc3)nc12	4	i	51*	1.1	3
O=C(COC(=O)c1ccc(-c2ccc([N+](=O)[O-])cc2)o1)NC(=O)NC12CC3CC(CC(C3)C1)C2	.	i	98*	0.52	2
COc1cc(/C=N/Nc2nc(Nc3ccc(C)cc3)nc(-n3nc(C)cc3C)n2)cc(OC)c1OC	-3	i	100*	0.22	4
O=C(O)C1=C[C@H](c2csc3ccccc23)C[C@H](OCc2ccc(CO)cc2)O1	-3	i	-10	0.76	3
COc1cc(-c2nc3c[n+](CC(=O)c4ccccc4)ccc3n2C)cc(OC)c1OC	-3	i	-3	-0.41	2
NC(N)=N/N=C/c1ccc(Br)cc1	113*	i	100*	-0.13	24*
COC(=O)c1ccc(/C=N/N2CCN(Cc3ccc(C)cc3C)CC2)cc1	.	i	84*	-0.0013	3
CCOC(=O)C1CCN(S(=O)(=O)c2ccc(-c3cc(C(F)(F)F)n(C)n3)s2)CC1	-2	i	.	-0.9	.
CN1C2CCC1/C(=C\c1ccc(F)cc1)C(=O)/C2=C/c1ccc(F)cc1	-2	i	75*	0.39	4
CC(C)N(C(=O)CS(=O)(=O)c1ccc(Cl)c(Cl)c1)C(C)C	1	i	85*	0.7	4
COc1ccc(-c2noc(C3CCCN(C(=O)c4ccccc4OC)C3)n2)cc1OC (stereo not given)	-2	i	11	-0.6	2
CC(C)[N+](C)(CCOC(=O)C1c2ccccc2Oc2ccccc21)C(C)C	.	i	-4	-0.46	3
CCNc1nc(CSc2ccccc2)nc2sc(C)c(C)c12	-1	i	39	-0.019	3
Cc1ccc(Oc2nc3c(C)cccn3c(=O)c2/C=C(\C#N)C(N)=O)cc1	-1	i	.	-0.22	.
O=C(Nc1ccc(N2CCCC2)cc1)c1cccc(F)c1	.	i	8	-0.54	43*
O=C(CN1C(=O)/C(=C\c2cccc(F)c2)Oc2ccccc21)N1CCN(c2ccccn2)CC1	3	i	50*	-0.31	3
O=C1OCC(c2ccccc2)=C1c1ccccc1[N+](=O)[O-]	0	i	9	0.7	3
Cc1cc(Cl)ccc1OCC(O)CN1C(C)CCCC1C (stereo not given)	-1	i	91*	1.1	3
CC1CC1C(=O)Nc1nc(-c2ccccn2)cs1 (stereo not given)	.	i	100*	-0.74	3
C/C(=N\NC(=O)COc1ccccc1-c1ccccc1)c1ccccn1	-1	i	100*	-0.51	8
CCOc1ccc(NC(=O)C2CCN(C(=O)NC3CCCCC3)CC2)cc1	3	i	-5	-0.76	3
CSc1nc2nc(-c3ccc(F)cc3)c(CCN3CCN(C)CC3)cn2n1	0	i	1	0.3	3
OCC1(Cc2ccccc2)CCN(Cc2ccc(-c3ccco3)cc2)CC1	1	i	91*	-1.8	.
